# According to ChEMBL document CHEMBL1781947, “Structure-activity studies on the nociceptin/orphanin FQ receptor antagonist 1-benzyl-N-{3-[spiroisobenzofuran-1(3H),4'-piperidin-1-yl]propyl} pyrrolidine-2-carboxamide” (Bioorg Med Chem, 2009):
# Activity calls are given as the source filed them.
# Experiments:
# [1] = target: Nociceptin receptor (Rattus norvegicus) (UniProt P35370); conditions: Sprague-Dawley, Vas deferens
# [2] = test system: Mus musculus; experiment: Effect on N/OFQ-induced antinociceptive activity in Swiss albino mouse at 10 mg/kg, ip administered 30 mins before 1 nmol, it N/OFQ challenge by tail withdrawal latency test; type: functional, organism-based; parameters: dose 10 mg/kg
# In short: (§1)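 Male Swiss albino mice (25–30 g), distal half of the tail dipped in 48 °C water, 20 s cutoff, observer blind to treatment. Test agent 10 mg/kg ip in 2% DMSO/10% encapsin, 30 min before 1 nmol N/OFQ or saline given icv (2 µl) or i.t. (5 µl). Latency read before and 5, 15, 30 and 60 min after injection. Four mice per group, repeated four times (n=16).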
# [3] = target: T1, Kappa-type opioid receptor (Homo sapiens, UniProt P41145); experiment: Displacement of [3H]DPN from human recombinant kappa-type opioid receptor expressed in CHO cell membranes; type: cell-based
# [4] = target: T2, Nociceptin receptor (Homo sapiens, UniProt P41146); experiment: Antagonist activity at human recombinant NOP expressed in expressed on CHO cells co-expressing Galphaqi5 chimeric protein assessed as inhibition of NOPN/OFQ-stimulated calcium mobilization; type: functional, cell-based
# In short: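 CHO cells stably co-expressing hNOP and Gαqi5, 40,000 cells/well, loaded 24 h later with Fluo-4 AM 3 µM, probenecid 2.5 mM, pluronic 0.01% for 30 min at 37 °C. Assay buffer HBSS/20 mM HEPES with probenecid and Brilliant Black. Fluorescence read at room temperature. Antagonist inhibition of 10 nM N/OFQ response. pKb derived from IC50 via the Kb equation. Four experiments in duplicate.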
# [5] = target: T2, Nociceptin receptor; experiment: Displacement of [3H]N/OFQ from human recombinant NOP receptor expressed in CHO cells; type: cell-based
# In short: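 Membranes from CHO cells expressing human NOP, prepared in 50 mM Tris-HCl, 5 mM Mg2+ pH 7.4. Incubation: 5 µg protein, ~200 pM [3H]N/OFQ, 10 µM peptidase inhibitors (amastatin, bestatin, captopril, phosphoramidon), 0.5% BSA, increasing competitor concentrations, 1 h at room temperature. Nonspecific binding defined with 1 µM unlabeled N/OFQ. Filtration onto 0.5% PEI-soaked GF/B filters; pKi reported.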
# [6] = target: T3, Delta-type opioid receptor (Homo sapiens, UniProt P41143); experiment: Displacement of [3H]DPN from human recombinant delta-type opioid receptor expressed in CHO cell membranes
# In short: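 CHO membranes expressing human DOP (25 µg protein) incubated 1 h at room temperature in 50 mM Tris-HCl pH 7.4, 0.5% BSA, ~0.7 nM [3H]diprenorphine with increasing test concentrations. Filtration through PEI-soaked GF/B filters, scintillation counting. Four separate experiments.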
# [7] = target: T2, Nociceptin receptor; experiment: Antagonist activity at human recombinant NOP expressed in CHO cells by [35S]GTPgammaS binding assay; type: functional, cell-based; conditions: read-out: pA2 (converted)
# In short: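 Membranes from CHO cells stably expressing human NOP, prepared in 50 mM Tris-HCl, 0.2 mM EGTA pH 7.4; 20 µg protein with MgCl2 1 mM, NaCl 100 mM, bacitracin 0.15 mM, peptidase inhibitors, GDP 100 µM, ~150 pM [35S]GTPγS. Antagonist preincubated 15 min at 30 °C, then N/OFQ concentration-response 1 h at 30 °C; filtration without PEI. pA2 from Schild analysis.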
# [8] = target: Nociceptin receptor (Mus musculus, UniProt P35377); experiment: Antagonist activity at nociceptin receptor in Swiss mouse vas deferens assessed as inhibition of electrically evoked twitches; type: functional, tissue-based; conditions: read-out: pA2 (converted)
# In short: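 Vas deferens from male Swiss mice (30–35 g), field-stimulated with supramaximal 1 ms pulses at 0.05 Hz. Twitches recorded isotonically after 60 min equilibration. Cumulative N/OFQ curves run in 0.5 log steps, without or with antagonist pre-incubated 15 min. pA2 from Schild analysis. At least four experiments.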
# [9] = target: T4, Mu-type opioid receptor (Homo sapiens, UniProt P35372); conditions: CHO
# [10] = target: Nociceptin receptor (Cavia porcellus) (UniProt P47748); conditions: Albino, Ileum
# [11] = test system: Mus musculus; experiment: Effect on N/OFQ-induced pronociciceptive activity in Swiss albino mouse at 10 mg/kg, ip administered 30 mins before 1 nmol, icv N/OFQ challenge by tail withdrawal latency test; type: functional, organism-based; parameters: dose 10 mg/kg
# In short: as §1
# [12] = target: T1, Kappa-type opioid receptor; conditions: CHO
# [13] = target: T3, Delta-type opioid receptor; conditions: CHO
# [14] = target: T4, Mu-type opioid receptor; experiment: Displacement of [3H]DPN from human recombinant mu-type opioid receptor expressed in CHO cell membranes; type: cell-based
# [15] = test system: Mus musculus; experiment: Effect on N/OFQ-induced pronociciceptive activity in Swiss albino mouse at 1 mg/kg, ip administered 30 mins before 1 nmol, icv N/OFQ challenge by tail withdrawal latency test; type: functional, organism-based; parameters: dose 1 mg/kg
# [16] = test system: Mus musculus; experiment: Effect on N/OFQ-induced antinociceptive activity in Swiss albino mouse at 1 mg/kg, ip administered 30 mins before 1 nmol, it N/OFQ challenge by tail withdrawal latency test; type: functional, organism-based; parameters: dose 1 mg/kg
# T2 sequence (P41146 whole entry): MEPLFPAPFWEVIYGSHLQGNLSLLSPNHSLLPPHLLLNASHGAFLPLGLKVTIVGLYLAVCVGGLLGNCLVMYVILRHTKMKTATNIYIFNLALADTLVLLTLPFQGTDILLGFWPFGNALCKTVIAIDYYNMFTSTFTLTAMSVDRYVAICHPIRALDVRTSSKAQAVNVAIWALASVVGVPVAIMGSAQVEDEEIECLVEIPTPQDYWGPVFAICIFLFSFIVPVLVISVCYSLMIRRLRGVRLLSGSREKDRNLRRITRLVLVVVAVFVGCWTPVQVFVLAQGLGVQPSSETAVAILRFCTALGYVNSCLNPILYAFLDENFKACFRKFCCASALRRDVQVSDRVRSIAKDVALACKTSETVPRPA
# Sequence of Nociceptin receptor (Mus musculus, UniProt P35377) (P35377 whole entry): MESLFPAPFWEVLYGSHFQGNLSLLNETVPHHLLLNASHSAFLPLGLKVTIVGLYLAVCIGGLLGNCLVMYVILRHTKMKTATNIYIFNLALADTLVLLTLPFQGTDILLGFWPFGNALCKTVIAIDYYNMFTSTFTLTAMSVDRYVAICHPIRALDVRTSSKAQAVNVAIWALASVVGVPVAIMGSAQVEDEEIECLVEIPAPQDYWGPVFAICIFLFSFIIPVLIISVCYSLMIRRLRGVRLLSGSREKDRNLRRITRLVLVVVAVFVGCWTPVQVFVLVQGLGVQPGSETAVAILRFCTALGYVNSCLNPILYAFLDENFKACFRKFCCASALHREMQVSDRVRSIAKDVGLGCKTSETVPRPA
# T1 sequence (P41145 whole entry): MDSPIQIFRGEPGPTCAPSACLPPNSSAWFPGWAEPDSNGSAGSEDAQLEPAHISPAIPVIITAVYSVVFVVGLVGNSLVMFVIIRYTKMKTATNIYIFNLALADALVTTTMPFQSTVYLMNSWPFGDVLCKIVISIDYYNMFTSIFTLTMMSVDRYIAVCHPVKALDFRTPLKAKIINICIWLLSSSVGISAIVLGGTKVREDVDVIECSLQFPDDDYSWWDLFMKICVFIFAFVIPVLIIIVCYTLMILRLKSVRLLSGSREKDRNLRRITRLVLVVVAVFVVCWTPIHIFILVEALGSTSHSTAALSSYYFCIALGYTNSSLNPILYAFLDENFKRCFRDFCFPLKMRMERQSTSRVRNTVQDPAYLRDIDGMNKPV
# T4 sequence (P35372 whole entry): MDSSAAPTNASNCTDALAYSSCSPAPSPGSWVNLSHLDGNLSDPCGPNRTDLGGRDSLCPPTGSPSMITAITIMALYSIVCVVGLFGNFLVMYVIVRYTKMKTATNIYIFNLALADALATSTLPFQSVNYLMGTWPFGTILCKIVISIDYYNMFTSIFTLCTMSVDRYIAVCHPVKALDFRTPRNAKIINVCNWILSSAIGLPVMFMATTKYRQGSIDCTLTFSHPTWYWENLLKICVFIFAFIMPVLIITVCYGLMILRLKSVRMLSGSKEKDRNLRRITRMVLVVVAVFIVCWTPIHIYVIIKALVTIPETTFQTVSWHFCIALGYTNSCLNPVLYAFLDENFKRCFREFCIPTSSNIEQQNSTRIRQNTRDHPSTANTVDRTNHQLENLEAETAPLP
# T3 sequence (P41143 whole entry): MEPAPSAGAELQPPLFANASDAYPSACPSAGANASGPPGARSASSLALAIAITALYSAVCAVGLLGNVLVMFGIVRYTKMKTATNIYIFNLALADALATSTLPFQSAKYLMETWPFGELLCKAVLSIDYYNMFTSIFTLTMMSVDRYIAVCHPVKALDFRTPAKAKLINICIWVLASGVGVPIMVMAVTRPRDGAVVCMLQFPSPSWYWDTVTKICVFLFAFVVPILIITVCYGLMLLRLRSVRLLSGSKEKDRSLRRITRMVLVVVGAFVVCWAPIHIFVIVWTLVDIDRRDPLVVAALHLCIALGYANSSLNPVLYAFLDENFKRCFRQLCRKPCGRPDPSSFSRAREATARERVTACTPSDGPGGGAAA
# Sequence of Nociceptin receptor (Rattus norvegicus) (P35370 whole entry): as the sequence (P35377 whole entry) above, with F9Y, A335S counted along it
# Sequence of Nociceptin receptor (Cavia porcellus) (P47748 whole entry): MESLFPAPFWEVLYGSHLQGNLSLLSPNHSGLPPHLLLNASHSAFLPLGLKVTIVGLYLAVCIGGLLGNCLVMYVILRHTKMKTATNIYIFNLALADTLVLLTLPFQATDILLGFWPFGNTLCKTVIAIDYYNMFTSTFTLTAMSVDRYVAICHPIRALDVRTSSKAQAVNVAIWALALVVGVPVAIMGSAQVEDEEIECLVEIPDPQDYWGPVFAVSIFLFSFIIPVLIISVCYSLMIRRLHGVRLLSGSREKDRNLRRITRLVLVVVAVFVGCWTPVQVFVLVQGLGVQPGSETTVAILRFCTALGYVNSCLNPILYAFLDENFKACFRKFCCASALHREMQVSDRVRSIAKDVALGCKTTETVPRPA
smiles,measurement,setting,value
O=C(NCCCN1CCC(c2c(Cl)cccc2Cl)CC1)[C@H]1CCCN1Cc1ccccc1,pKb,[1],8.06
same,Activity,[2],inactive
same,Ki,[3],316 nM
same,pKb,[4],8.47
same,Ki,[5],0.724 nM
same,Ki,[6],> 1000 nM
same,Kb,[7],0.123 nM
same,Kb,[8],10 nM
same,pKb,[9],6.11
same,pKb,[10],8.84
same,Activity,[11],inactive
same,pKb,[12],< 6
same,pKb,[13],< 6
same,Ki,[14],191 nM
N[C@@H](Cc1ccccc1)C(=O)NCCCN1CCC2(CC1)OCc1ccccc12,Ki,[5],58.9 nM
CN(CCCN1CCC2(CC1)OCc1ccccc12)C(=O)[C@H]1CCCN1Cc1ccccc1,Ki,[5],1150 nM
N[C@H](Cc1ccccc1)C(=O)NCCCN1CCC2(CC1)OCc1ccccc12,Ki,[5],58.9 nM
O=C(NCCCN1CCC(c2c(Cl)cccc2Cl)CC1)[C@@H]1CCCN1Cc1ccccc1,Ki,[5],83.2 nM
O=C(CNCc1ccccc1)NCCCN1CCC2(CC1)OCc1ccccc12,Ki,[5],60.3 nM
c1ccc(CN2CCC[C@@H]2CNCCCN2CCC3(CC2)OCc2ccccc23)cc1,Ki,[5],49 nM
C(=C[C@H]1CCCN1Cc1ccccc1)CCCN1CCC2(CC1)NCc1ccccc12,Ki,[5],> 10000 nM
O=C(OCCCN1CCC2(CC1)OCc1ccccc12)[C@H]1CCCN1Cc1ccccc1,Ki,[5],107 nM
O=C(NCCCN1CCC2(CC1)OCc1ccccc12)[C@H]1CCCN1Cc1ccccc1,Activity,[2],Active
same,pKb,[4],9.03
same,Ki,[5],0.24 nM
same,Kb,[8],5.75 nM
same,Activity,[11],Active
Cc1cccc2c1CC[C@H](CN1CCC(c3c(Cl)cccc3Cl)CC1)C[C@@H]2O,Activity,[15],Active
same,Activity,[16],Active
c1ccc(CN2CCC[C@@H]2COCCCN2CCC3(CC2)OCc2ccccc23)cc1,Ki,[5],158 nM
